In publication PMC6626631 (Biochemical and biophysical research communications, 2018):
pIC50: −log10 of the molar value. “Also recorded” adds a separate entry of the source.

Legend:
Assay type in all cases: biochemical
[1] = target: Human DRP1 (1—699) (Homo sapiens, UniProt O00429); assay: Liposome-dependent malachite green GTPase activity assay, DRP1
In short: (§1)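 Ni-NTA-purified E. coli enzyme (tag removed for dynamin-1, OPA1), 0.6 μM, preincubated 20 min RT with 80:20 soybean polar lipid:cardiolipin liposomes (0.1 mg/mL) and compound or DMSO; started by 1 mM GTP at 37 °C in 10 mM Hepes pH 7.0, 100 mM KCl, 4 mM MgCl2, 1% DMSO. EDTA stop, malachite green, A650 to phosphate rate; IC50 4-parameter fit.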

[2] = target: T1, OPA1 (195—960) (Homo sapiens, UniProt O60313); assay: Liposome-dependent malachite green GTPase activity assay, OPA1; conditions: read-out: Potency of inhibition, OPA1; data not shown
T1 sequence (O60313 195-960): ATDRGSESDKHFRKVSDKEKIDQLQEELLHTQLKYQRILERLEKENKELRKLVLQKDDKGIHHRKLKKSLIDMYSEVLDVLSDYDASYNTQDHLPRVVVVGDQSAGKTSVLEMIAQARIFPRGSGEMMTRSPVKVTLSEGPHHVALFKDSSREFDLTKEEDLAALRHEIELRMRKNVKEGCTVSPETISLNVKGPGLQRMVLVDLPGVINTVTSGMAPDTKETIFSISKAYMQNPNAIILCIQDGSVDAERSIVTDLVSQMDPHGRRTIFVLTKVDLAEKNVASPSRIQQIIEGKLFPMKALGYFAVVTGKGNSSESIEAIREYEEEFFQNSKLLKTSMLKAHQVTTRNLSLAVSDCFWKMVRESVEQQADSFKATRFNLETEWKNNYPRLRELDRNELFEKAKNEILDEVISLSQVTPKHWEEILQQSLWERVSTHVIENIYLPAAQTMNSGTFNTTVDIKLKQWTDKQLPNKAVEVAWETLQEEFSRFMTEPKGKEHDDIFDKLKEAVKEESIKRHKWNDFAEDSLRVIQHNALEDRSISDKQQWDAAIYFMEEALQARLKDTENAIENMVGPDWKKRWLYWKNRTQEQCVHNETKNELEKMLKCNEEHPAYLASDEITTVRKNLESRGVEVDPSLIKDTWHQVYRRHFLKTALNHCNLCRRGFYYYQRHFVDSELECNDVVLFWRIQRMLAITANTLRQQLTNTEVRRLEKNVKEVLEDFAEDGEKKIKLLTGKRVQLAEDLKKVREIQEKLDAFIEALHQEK
In short: as §1

[3] = target: T2, dynamin-1 (1—752) (Homo sapiens, UniProt Q05193); assay: Liposome-dependent malachite green GTPase activity assay, dynamin-1; conditions: read-out: Potency of inhibition, dynamin-1; data not shown
T2 sequence (Q05193 1-752): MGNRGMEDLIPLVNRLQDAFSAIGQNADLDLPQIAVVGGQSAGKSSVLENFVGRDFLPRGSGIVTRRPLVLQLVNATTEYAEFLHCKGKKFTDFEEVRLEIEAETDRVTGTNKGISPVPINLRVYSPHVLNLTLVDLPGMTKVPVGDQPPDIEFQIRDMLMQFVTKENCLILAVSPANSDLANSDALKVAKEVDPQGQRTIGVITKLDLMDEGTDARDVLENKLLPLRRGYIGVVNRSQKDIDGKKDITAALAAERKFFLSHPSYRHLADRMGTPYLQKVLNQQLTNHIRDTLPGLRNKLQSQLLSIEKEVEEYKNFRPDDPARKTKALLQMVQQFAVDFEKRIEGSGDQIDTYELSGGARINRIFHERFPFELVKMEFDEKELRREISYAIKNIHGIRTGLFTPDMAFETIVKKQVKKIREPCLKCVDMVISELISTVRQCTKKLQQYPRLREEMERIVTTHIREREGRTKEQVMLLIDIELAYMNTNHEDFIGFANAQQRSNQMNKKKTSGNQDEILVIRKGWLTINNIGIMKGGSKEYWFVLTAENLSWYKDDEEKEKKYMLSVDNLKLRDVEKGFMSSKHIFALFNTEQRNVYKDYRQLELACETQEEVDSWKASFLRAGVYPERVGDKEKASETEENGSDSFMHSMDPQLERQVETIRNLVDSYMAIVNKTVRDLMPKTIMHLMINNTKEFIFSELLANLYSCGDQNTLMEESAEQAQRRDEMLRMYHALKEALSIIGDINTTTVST
In short: as §1

[4] = target: DRP1 (Homo sapiens, UniProt O00429); assay: Malachite green GTPase activity assay in the absence of liposomes, DRP1; conditions: dose response in presence vs absence of liposomes
Chain of DRP1 (O00429 1-699 isoform O00429-4): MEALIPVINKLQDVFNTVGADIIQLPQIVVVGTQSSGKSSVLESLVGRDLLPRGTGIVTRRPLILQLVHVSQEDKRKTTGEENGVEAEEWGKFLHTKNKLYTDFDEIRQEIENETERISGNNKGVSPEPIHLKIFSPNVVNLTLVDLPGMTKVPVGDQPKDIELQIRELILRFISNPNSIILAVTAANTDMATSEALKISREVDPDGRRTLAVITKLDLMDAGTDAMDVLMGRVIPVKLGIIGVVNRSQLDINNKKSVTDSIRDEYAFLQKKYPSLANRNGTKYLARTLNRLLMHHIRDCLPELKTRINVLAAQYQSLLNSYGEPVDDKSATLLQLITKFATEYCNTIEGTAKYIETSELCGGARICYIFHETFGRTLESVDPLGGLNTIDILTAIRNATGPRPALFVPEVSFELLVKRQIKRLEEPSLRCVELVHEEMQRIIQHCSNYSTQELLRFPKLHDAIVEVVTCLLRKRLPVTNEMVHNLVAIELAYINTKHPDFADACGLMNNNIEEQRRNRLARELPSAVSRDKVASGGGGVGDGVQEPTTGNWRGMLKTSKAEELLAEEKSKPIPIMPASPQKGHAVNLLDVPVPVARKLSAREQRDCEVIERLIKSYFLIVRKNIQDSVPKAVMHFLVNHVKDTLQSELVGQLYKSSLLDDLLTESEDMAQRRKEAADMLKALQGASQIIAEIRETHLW

Chain of Human DRP1 (1—699) (O00429 1-699 isoform O00429-4): as above

Row | pIC50 ([1]; read-out: Potency of inhibition, DRP1, data not shown) | pIC50 [2] | pIC50 [3] | Potency/activity in the absence of liposomes [4] | SMILES | Inhibition of DRP1 GTPase activity (in words) ([1]; presence of liposomes, up to 100 μM compound concentration)
1 |  |  |  |  | COc1cc(-n2c(=S)[nH]c3ccccc3c2=O)c(Cl)cc1Cl [mdivi-1] | did not inhibit oligomeric DRP1 GTPase activity; also recorded: do not inhibit DRP1 up to 100 μM
2 | 3.30 to 3.52 | 3.30 to 3.52 | 3.30 to 3.52 | unaffected by liposomes | Nc1nc2c(ncn2[C@@H]2O[C@H](COP(=O)(O)OP(=O)(O)OP(O)(O)=S)[C@@H](O)[C@H]2O)c(=O)[nH]1 [GTPγS] | 
